Our source for the Activity, inhibition and GI50 values is ChEMBL document CHEMBL5653630, “Activation of the p53-MDM4 regulatory axis defines the anti-tumour response to PRMT5 inhibition through its role in regulating cellular splicing” (Sci Rep, 2018).

Calls of active or inactive are those of the source. The calls are words filed in the database; no cut-off is given here.

For experiment [1], the system named is Z-138. The experiment in a line: Induction of cell cycle arrest in human Z138 cells assessed as accumulation of cells at G1 phase cells incubated for 1 to 10 days by propidium iodide staining based flow cytometric analysis. It is filed as functional. To be noted: dose <= 1000.0 nM, time 1-10 day.
The subject of another experiment is MINO. The experiment in a line: Induction of cell cycle arrest in human MINO cells assessed as increase in 2n cell population measured upto 5000 nM measured for 3 days by propidium iodide staining based flow cytometric analysis. The format is functional. To be noted: time 3.0 day. Background: In flow cytometry, cells or beads pass a laser one at a time.
Another experiment relates to Maver1. The experiment in a line: Induction of apoptosis in human MAVER-1 cells assessed as early apoptotic cells incubated for 6 days by annexin-V/FITC propidium iodide staining based flow cytometry analysis. The format is functional, cell-based. To be noted: dose <= 5000.0 nM, time 6.0 day.
Experiment [2] deals with Z-138. The experiment in a line: In vivo inhibition of PRMT5 in human Z138 cells xenografted in mouse assessed as increase in p53 level at 100 mg/kg, po BID measured for 7 days by immunohistochemical analysis. The format is functional, organism-based. The note with it: time 7.0 day. For orientation: A xenograft is tissue or cells of one species grown in another, often human tumour cells in immunodeficient mice.

For experiment [3], the system named is Z-138. The experiment in a line: In vivo inhibition of PRMT5 in human Z138 cells xenografted in mouse assessed as increase in CDKN1 expression at 100 mg/kg, po BID measured for 7 days. To be noted: time 7.0 day. It is filed as functional, organism-based.
Experiment [4] deals with Z-138. The experiment in a line: In vivo inhibition of PRMT5 in human Z138 cells xenografted in mouse assessed as increase in PHLDA3 expression at 100 mg/kg, po BID measured for 7 days. It is filed as functional, organism-based. To be noted: time 7.0 day.
The test system of experiment [5] is Z-138. The experiment in a line: In vivo inhibition of PRMT5 in human Z138 cells xenografted in mouse assessed as increase in SESN1 expression at 100 mg/kg, po BID measured for 7 days. It is filed as functional, organism-based. To be noted: time 7.0 day.
For experiment [6], the system named is Z-138. The experiment in a line: In vivo inhibition of PRMT5 in human Z138 cells xenografted in mouse assessed as increase in p21 expression at 100 mg/kg, po BID measured for 7 days. To be noted: time 7.0 day. The format is functional, organism-based.
The subject of a further experiment is SiHa. The experiment in a line: Antiproliferative activity against human SiHa cells assessed as cell growth inhibition incubated for 10 days. The note with it: 240 h, time 10 day. It is filed as functional.
The test system of another experiment is BeWo. The experiment in a line: Antiproliferative activity against human BeWo cells assessed as cell growth inhibition incubated for 10 days. It is filed as functional. The note with it: 240 h, time 10 day. The method in brief: (§1)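 Cells kept in RPMI-1640 with 10% FBS, 2 mM L-alanyl-L-glutamine and 1 mM Na pyruvate (or a special medium) at 37°C, 5% CO2. Compound added 24 h after seeding, 10 concentrations in 3.16-fold dilution, 0.1% DMSO final. Medium replaced and cells re-dosed at 168 h; 240 h incubation. Nuclei fixed, dye-stained and imaged. gIC50 = growth midway between untreated and time-zero cell counts, from a 4-parameter fit.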

The next experiment relates to LS174T. The experiment in a line: Antiproliferative activity against human LS174T cells assessed as cell growth inhibition incubated for 10 days. The note with it: 240 h, time 10 day. The format is functional.
A further experiment has as its system SW837. The experiment in a line: Antiproliferative activity against human SW837 cells assessed as cell growth inhibition incubated for 10 days. It is filed as functional. To be noted: SW837, 240 h, time 10 day.
A further experiment concerns NCI-H508. The experiment in a line: Antiproliferative activity against human NCI-H508 cells assessed as cell growth inhibition incubated for 10 days. The format is functional. To be noted: NCI-H508, 240 h, time 10 day.
The test system of another experiment is AGS. The experiment in a line: Antiproliferative activity against human AGS cells assessed as cell growth inhibition incubated for 10 days. It is filed as functional. The note with it: 240 h, time 10 day. The method in brief:
as §1

In another experiment the test system is 786-0. The experiment in a line: Antiproliferative activity against human 786-0 cells assessed as cell growth inhibition incubated for 10 days. The format is functional. The note with it: 786-0, 240 h, time 10 day. The essentials:
as §1

A further experiment concerns ACHN. The experiment in a line: Antiproliferative activity against human ACHN cells assessed as cell growth inhibition incubated for 10 days. The format is functional. To be noted: 240 h, time 10 day. The method in brief:
as §1

The nature of experiment [7]: Antiproliferative activity against human HUH-6-clone5 cells assessed as cell growth inhibition incubated for 10 days. The format is functional. The note with it: HUH-6-clone5, 240 h, time 10 day. The essentials:
(§2)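 Outsourced panel run in 384-well plates. Cells were grown in RPMI-1640/10% FBS or a special medium at 37°C, 5% CO2. Compound was added 24 h after seeding as a 10-point, 3.16-fold series in 0.1% DMSO. Medium was refreshed and cells re-dosed at 168 h, with a time-zero plate kept. At 240 h cells were fixed, nuclei stained and imaged. gIC50 is growth midway between untreated and time zero, from a 4-parameter fit.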

The next experiment concerns COLO-829. The experiment in a line: Antiproliferative activity against human COLO-829 cells assessed as cell growth inhibition incubated for 10 days. The format is functional. The note with it: COLO-829, 240 h, time 10 day. The essentials: as §1
In a further experiment the test system is SK-MEL-1. The experiment in a line: Antiproliferative activity against human SK-MEL-1 cells assessed as cell growth inhibition incubated for 10 days. The format is functional. To be noted: SK-MEL-1, 240 h, time 10 day.
For a further experiment, the system named is Malme-3M. The experiment in a line: Antiproliferative activity against human Malme-3M cells assessed as cell growth inhibition incubated for 10 days. The note with it: 240 h, time 10 day. The format is functional.
Experiment [8] in a line: Antiproliferative activity against human SKO-007 cells assessed as cell growth inhibition incubated for 10 days. The note with it: SKO-007, 240 h, time 10 day. It is filed as functional.
The test system of a further experiment is A-427. The experiment in a line: Antiproliferative activity against human A-427 cells assessed as cell growth inhibition incubated for 10 days. It is filed as functional. To be noted: A-427, 240 h, time 10 day. The essentials: as §1
For another experiment, the system named is COR-L105. The experiment in a line: Antiproliferative activity against human COR-L105 cells assessed as cell growth inhibition incubated for 10 days. It is filed as functional. The note with it: COR-L105, 240 h, time 10 day. The method in brief:
as §2

Another experiment deals with Hs 766. The experiment in a line: Antiproliferative activity against human Hs766T cells assessed as cell growth inhibition incubated for 10 days. The format is functional. The note with it: Hs 766, 240 h, time 10 day. The method in brief:
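Eurofins panel, 384-well. Cells kept in RPMI-1640 with 10% FBS, 2 mM L-alanyl-L-glutamine and 1 mM Na pyruvate, or in a special medium, at 37°C under 5% CO2. Compound added 24 h after seeding as 10 concentrations in 3.16-fold steps, 0.1% DMSO final. Medium replaced and compound re-dosed at 168 h. After 240 h, cells fixed and nuclei stained for imaging. gIC50 = growth midway between untreated cells and time-zero count.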

Another experiment has as its system BXPC-3. The experiment in a line: Antiproliferative activity against human BXPC-3 cells assessed as cell growth inhibition incubated for 10 days. It is filed as functional. To be noted: BXPC-3, 240 h, time 10 day. The method in brief:
as §1

The subject of the next experiment is HuP-T4. The experiment in a line: Antiproliferative activity against human HuP-T4 cells assessed as cell growth inhibition incubated for 10 days. It is filed as functional. To be noted: HuP-T4, 240 h, time 10 day. The method in brief:
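Cells grown at 37°C under 5% CO2 in RPMI-1640 with 10% FBS, 2 mM L-alanyl-L-glutamine and 1 mM pyruvate (or a special medium), then seeded in 384-well plates. Compound was added 24 h later as a 10-point, 3.16-fold series in 0.1% DMSO final. Medium was replaced and cells re-dosed at 168 h; 240 h total. Nuclear-dye imaging gave cell counts, with a time-zero plate. gIC50 is growth halfway to time zero, from a 4-parameter fit.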

The nature of experiment [9]: Antiproliferative activity against human BM-1604 cells assessed as cell growth inhibition incubated for 10 days. To be noted: BM-1604, 240 h, time 10 day. It is filed as functional. The method in brief: as §1
The test system of the next experiment is SAOS-2. The experiment in a line: Antiproliferative activity against human SAOS-2 cells assessed as cell growth inhibition incubated for 10 days. It is filed as functional. To be noted: SAOS-2, 240 h, time 10 day.
The next experiment has as its system SHP77. The experiment in a line: Antiproliferative activity against human SHP77 cells assessed as cell growth inhibition incubated for 10 days. The format is functional. The note with it: SHP77, 240 h, time 10 day.
The target in experiment [10] is Protein arginine N-methyltransferase 5 (Homo sapiens) (UniProt O14744). The experiment in a line: Inhibition of PRMT5 in human Z138 cells expressing EGFP at 1 to 100000 nM incubated for 3 to 6 days. The format is cell-based. To be noted: dose 1-100000 nM, time 3-6 day.
Protein arginine N-methyltransferase 5 (Homo sapiens), sequence (O14744 whole entry): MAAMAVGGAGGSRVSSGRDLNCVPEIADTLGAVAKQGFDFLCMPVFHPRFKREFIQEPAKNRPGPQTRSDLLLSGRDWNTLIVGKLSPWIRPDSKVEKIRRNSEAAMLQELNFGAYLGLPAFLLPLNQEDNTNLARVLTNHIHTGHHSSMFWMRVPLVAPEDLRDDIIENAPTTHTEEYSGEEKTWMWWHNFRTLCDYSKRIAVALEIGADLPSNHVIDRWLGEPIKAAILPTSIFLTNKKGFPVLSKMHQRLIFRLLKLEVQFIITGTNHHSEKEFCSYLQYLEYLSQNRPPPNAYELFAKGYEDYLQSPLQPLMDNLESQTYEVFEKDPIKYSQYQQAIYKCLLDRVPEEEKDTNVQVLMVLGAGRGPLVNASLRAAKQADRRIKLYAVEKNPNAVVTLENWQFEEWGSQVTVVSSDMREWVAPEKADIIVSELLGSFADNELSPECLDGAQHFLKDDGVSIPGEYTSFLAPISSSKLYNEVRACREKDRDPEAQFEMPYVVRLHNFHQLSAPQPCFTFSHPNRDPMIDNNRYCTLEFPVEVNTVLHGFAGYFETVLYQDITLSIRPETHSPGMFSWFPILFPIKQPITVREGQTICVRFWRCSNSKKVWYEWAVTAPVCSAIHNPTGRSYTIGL

On to `CC(=O)N1CCC(Nc2cc(C(=O)NC[C@H](O)CN3CCc4ccccc4C3)ncn2)CC1` [PEMRAMETOSTAT], for which the Activity result in the experiment on Z-138 [1] and in the experiment with Maver1 was “Dose-Dependent Effect” throughout. For the same compound, the result with MINO was inactive. For the same compound, the inhibition entry in the experiment on Z-138 [2], with Z-138 [3], with Z-138 [4], in the experiment on Z-138 [5] and in the experiment with Z-138 [6] was “Active” in each case.

For orientation: GI50 means the concentration giving 50% growth inhibition. For the compound `O=C(NC[C@H](O)CN1CCc2ccccc2C1)c1ccnc(NC2CCC2)c1`, the GI50 in the experiment on SiHa was 2510 nM; with BeWo it was 1090 nM; in the experiment on LS174T it was 170 nM; in the experiment on SW837, 102 nM; with NCI-H508, 307 nM; with AGS it was 2030 nM. The GI50 with 786-0 came out at 20.3 nM; with ACHN, 38.6 nM; in [7], 361 nM; in the experiment with COLO-829 it was 54.4 nM; in the experiment on SK-MEL-1, 38.7 nM; in the experiment with Malme-3M it was 265 nM. For the same compound, the GI50 in experiment [8] came to 84.4 nM; in the experiment on A-427, 130 nM; in the experiment with COR-L105 it was 314 nM; with Hs 766, 1120 nM; with BXPC-3, 160 nM; with HuP-T4, 84.9 nM. Moreover, the GI50 in experiment [9] worked out at 142 nM; in the experiment with SAOS-2 it was 48.2 nM; with SHP77, 152 nM. In addition, in [10], the inhibition entry is “inactive”.
